Measurements published in ChEMBL document CHEMBL1156838, “Utilization of the 1,2,3,5-thiatriazolidin-3-one 1,1-dioxide scaffold in the design of potential inhibitors of human neutrophil proteinase 3” (Bioorg Med Chem, 2010).
The source made the active and inactive calls. The rule behind the calls is not given here.

Assays:
[1] = biological target: T1, Myeloblastin (Homo sapiens) (UniProt P24158); experiment: Inhibition of human neutrophil proteinase 3
T1 sequence (whole entry): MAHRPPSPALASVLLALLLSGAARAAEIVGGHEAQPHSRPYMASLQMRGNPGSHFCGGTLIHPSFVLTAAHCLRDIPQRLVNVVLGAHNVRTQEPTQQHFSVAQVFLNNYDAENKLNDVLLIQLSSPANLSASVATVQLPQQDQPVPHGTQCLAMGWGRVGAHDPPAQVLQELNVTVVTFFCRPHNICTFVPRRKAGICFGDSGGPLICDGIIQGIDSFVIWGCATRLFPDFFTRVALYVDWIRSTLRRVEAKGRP
Outline: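 Human proteinase 3 (final 34.5 nM; added from a stock in 0.1 M phosphate pH 6.50) in 0.1 M HEPES/0.5 M NaCl pH 7.25 at 25 °C. Thiobenzyl ester substrate Boc-Ala-Ala-NVa-SBzl, with 5,5′-dithio-bis(2-nitrobenzoic acid) from DMSO and single inhibitor level from DMSO. Absorbance followed at […] for 2 min against an uninhibited hydrolysis control. % inhibition = (1 − v/vo)×100, duplicate or triplicate mean.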

[2] = biological target: T2, Neutrophil elastase (Homo sapiens) (UniProt P08246); experiment: Inhibition of human neutrophil elastase
T2 sequence (whole entry): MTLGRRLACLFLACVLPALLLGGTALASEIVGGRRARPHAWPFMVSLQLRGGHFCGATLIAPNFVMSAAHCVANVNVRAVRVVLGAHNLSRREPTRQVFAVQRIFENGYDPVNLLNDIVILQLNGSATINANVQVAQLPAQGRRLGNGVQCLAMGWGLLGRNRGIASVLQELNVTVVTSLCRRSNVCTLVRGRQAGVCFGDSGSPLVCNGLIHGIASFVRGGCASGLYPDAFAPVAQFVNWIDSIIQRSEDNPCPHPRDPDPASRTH
Outline: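 Human elastase (final 70 nM; added from a stock in 0.05 mM sodium acetate/0.5 M NaCl pH 5.50) in 0.1 M HEPES/0.5 M NaCl pH 7.25 at 25 °C. Substrate was methoxysuccinyl-Ala-Ala-Pro-Val p-nitroaniline, with single inhibitor level from DMSO. […] read for 2 min against a DMSO-only hydrolysis control. % inhibition = (1 − v/vo)×100, mean of duplicate or triplicate runs.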

inhibition [1]	inhibition [2]	Structure (SMILES)
inactive	inactive	CCN1CN(Cc2cccc(NC(=O)c3ccccc3)c2)S(=O)(=O)N1CC
inactive	inactive	CCN1CN(Cc2cccc(NC(=O)c3cccc(Oc4ccccc4)c3)c2)S(=O)(=O)N1CC
inactive	inactive	CCN1CN(Cc2cccc(NC(=O)c3cccc(OC)c3)c2)S(=O)(=O)N1CC

More lines, now with the values behind:

Structure (SMILES)	inhibition [1]	inhibition [2]
CCN1CN(Cc2cccc(NC(=O)NCCc3ccccc3)c2)S(=O)(=O)N1CC	inactive	inactive
CCN1CN(Cc2cccc(NC(=O)CCOC)c2)S(=O)(=O)N1CC	inactive	inactive
CCN1CN(Cc2cn(CC(=O)c3ccccc3F)nn2)S(=O)(=O)N1CC	inactive	inactive
CCN1C(=O)N(C(Cc2ccccc2)C(=O)Nc2ccccc2NC(=O)OCC(C)C)S(=O)(=O)N1CC (stereo unspecified)	inactive	Active
CCN1CN(Cc2cn(CC(=O)c3cccs3)nn2)S(=O)(=O)N1CC	inactive	inactive
